In ChEMBL document CHEMBL4130455, “Design, Synthesis, and Evaluation of Tetrahydropyrrolo[1,2-c]pyrimidines as Capsid Assembly Inhibitors for HBV Treatment” (ACS Med Chem Lett, 2017):
Converted amounts (≈) assume the structure as drawn.

How the values were obtained:
[1] = test system: Hepatitis B virus; test: Antiviral activity against HBV infected in human HepG2.2.15 cells assessed as inhibition of viral DNA level incubated for 3 days followed by medium replacement measured after 3 days by RT-PCR method; assay type: functional, organism-based; settings: HepG2.2.15, 72 h
In short: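 HepG2.2.15 cells seeded at 4 × 10^4 cells/well, compound exposure 3 days, then fresh medium and a further 3-day incubation. Supernatants collected and stored at −80 °C. HBV DNA extracted from supernatant and quantified by qPCR. IC50 reported as the mean of three experiments.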

[2] = test system: Hepatitis B virus; test: Antiviral activity against HBV1.3 mer infected in hydrodynamic injection BALB/c mouse model assessed as log reduction in viral DNA in plasma at 50 mg/kg, po bid measured on day 3 by real-time PCR method relative to control; assay type: functional
In short: (§1)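 HBV DNA mouse model established by hydrodynamic injection. Mice, n = 6 per group, dosed orally twice daily with compound or vehicle (0.5% HEC). HBV DNA in plasma and liver measured by qPCR; log reduction taken versus the vehicle group. Error shown as standard error; significance by Student's t test.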

[3] = molecular target: Cytochrome P450 2C19 (Homo sapiens, UniProt P33261); test: Inhibition of CYP2C19 in human liver microsomes using S-mephenytoin as substrate preincubated for 10 mins followed by substrate addition measured after 10 mins in presence of NADPH by LC-MS/MS analysis; assay type: ADME
[4] = molecular target: Cytochrome P450 2D6 (Homo sapiens, UniProt P10635); test: Inhibition of CYP2D6 in human liver microsomes using dextromethorphan as substrate preincubated for 10 mins followed by substrate addition measured after 10 mins in presence of NADPH by LC-MS/MS analysis; assay type: ADME; settings: read-out: INH
[5] = molecular target: T1, Cytochrome P450 1A2 (Homo sapiens, UniProt P05177); test: Inhibition of CYP1A2 in human liver microsomes using phenacetin as substrate preincubated for 10 mins followed by substrate addition measured after 10 mins in presence of NADPH by LC-MS/MS analysis; assay type: ADME
T1 sequence (P05177 whole entry): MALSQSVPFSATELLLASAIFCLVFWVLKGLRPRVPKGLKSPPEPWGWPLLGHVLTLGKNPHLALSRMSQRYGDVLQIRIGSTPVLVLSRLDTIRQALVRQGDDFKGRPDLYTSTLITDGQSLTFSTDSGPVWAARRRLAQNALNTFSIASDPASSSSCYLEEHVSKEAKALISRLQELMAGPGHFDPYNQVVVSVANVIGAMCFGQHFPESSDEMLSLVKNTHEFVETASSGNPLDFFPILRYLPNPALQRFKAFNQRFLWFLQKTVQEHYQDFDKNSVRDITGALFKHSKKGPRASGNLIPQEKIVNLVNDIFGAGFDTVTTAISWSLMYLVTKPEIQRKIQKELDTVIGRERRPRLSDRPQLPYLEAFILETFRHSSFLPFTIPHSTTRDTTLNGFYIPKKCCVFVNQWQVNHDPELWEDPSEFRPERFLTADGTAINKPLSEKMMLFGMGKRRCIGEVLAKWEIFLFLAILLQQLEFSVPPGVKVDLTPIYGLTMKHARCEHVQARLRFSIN

[6] = molecular target: Core antigen (Hepatitis B virus, UniProt Q03732); test: Inhibition of HBV C150-Bodipy FL N-(2-aminoethyl) maleimide labeled capsid assessed as reduction in NaCl-induced capsid assembly preincubated for 15 mins followed by NaCl addition measured after 1 hr by fluorescence quenching assay
[7] = Kinetic solubility of the compound; assay type: physicochemical; settings: read-out: Kinetic_solubility
[8] = Lipophilicity, log D of the compound; assay type: physicochemical; settings: octanol/water
[9] = AUC (0 to last) in Balb/c mouse at 10 mg/kg, po administered via gavage by LC-MS/MS analysis; assay type: ADME, organism-based; set-up: dose 10 mg/kg, time 0 - last, route oral; settings: in vivo
In short: (§2)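 Single-dose PK in female Balb/c mice, n = 3 per compound; dosing vehicle 0.5% HEC, formulated at 1.00 mg/mL.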

[10] = test system: Hepatitis B virus; test: Antiviral activity against HBV1.3 mer infected in hydrodynamic injection BALB/c mouse model assessed as log reduction in viral DNA in plasma at 50 mg/kg, po bid measured on day 5 by real-time PCR method relative to control
[11] = Cmax in Balb/c mouse at 10 mg/kg, po administered via gavage by LC-MS/MS analysis; assay type: ADME, organism-based; set-up: dose 10 mg/kg, route oral; settings: in vivo; in short: as §2
[12] = Half life in Balb/c mouse at 1 mg/kg, iv administered as bolus by LC-MS/MS analysis; assay type: ADME, organism-based; settings: in vivo; in short: as §2
[13] = molecular target: Cytochrome P450 2C9 (Homo sapiens, UniProt P11712); test: Inhibition of CYP2C9 in human liver microsomes using diclofenac as substrate preincubated for 10 mins followed by substrate addition measured after 10 mins in presence of NADPH by LC-MS/MS analysis; assay type: ADME
[14] = Ratio of AUC (0 to 4 hrs) in Balb/c mouse liver to plasma administered orally by LC-MS/MS analysis; assay type: ADME; settings: liver and plasma, po, read-out: Ratio AUC
[15] = Clearance in Balb/c mouse at 1 mg/kg, iv administered as bolus by LC-MS/MS analysis; assay type: ADME, organism-based; settings: in vivo; in short: as §2
[16] = Oral bioavailability in Balb/c mouse at 10 mg/kg administered via gavage by LC-MS/MS analysis; assay type: ADME, organism-based; settings: in vivo; in short: as §2
[17] = Volume of distribution at steady state in Balb/c mouse at 1 mg/kg, iv administered as bolus by LC-MS/MS analysis; assay type: ADME, organism-based; settings: in vivo, read-out: Vdss; in short: as §2
[18] = AUC (0 to last) in Balb/c mouse at 1 mg/kg, iv administered as bolus by LC-MS/MS analysis; assay type: ADME, organism-based; set-up: dose 1 mg/kg, time 0 - last, route intravenous; settings: in vivo; in short: as §2
[19] = molecular target: Cytochrome P450 3A4 (Homo sapiens, UniProt P08684); test: Inhibition of CYP3A4 in human liver microsomes using midazolam as substrate preincubated for 10 mins followed by substrate addition measured after 10 mins in presence of NADPH by LC-MS/MS analysis; assay type: ADME; settings: read-out: INH
[20] = test system: Hepatitis B virus; test: Antiviral activity against HBV1.3 mer infected in hydrodynamic injection BALB/c mouse model assessed as log reduction in viral DNA in liver at 50 mg/kg, po bid measured on day 7 by real-time PCR method relative to control; assay type: functional; in short: as §1

Cytochrome P450 2C9, sequence (P11712 whole entry): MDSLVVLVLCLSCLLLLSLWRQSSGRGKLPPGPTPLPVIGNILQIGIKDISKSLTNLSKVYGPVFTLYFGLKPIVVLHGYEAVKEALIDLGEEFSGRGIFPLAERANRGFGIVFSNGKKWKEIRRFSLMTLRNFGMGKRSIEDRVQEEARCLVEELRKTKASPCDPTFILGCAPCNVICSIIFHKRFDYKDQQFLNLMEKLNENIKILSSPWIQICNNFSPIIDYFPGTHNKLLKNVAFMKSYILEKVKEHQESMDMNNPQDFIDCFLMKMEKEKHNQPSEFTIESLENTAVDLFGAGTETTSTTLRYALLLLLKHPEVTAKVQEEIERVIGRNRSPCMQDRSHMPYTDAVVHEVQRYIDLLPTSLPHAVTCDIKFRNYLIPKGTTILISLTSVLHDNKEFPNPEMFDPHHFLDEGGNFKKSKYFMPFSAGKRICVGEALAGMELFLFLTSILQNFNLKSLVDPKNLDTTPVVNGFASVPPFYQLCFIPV
Core antigen, sequence (Q03732 whole entry): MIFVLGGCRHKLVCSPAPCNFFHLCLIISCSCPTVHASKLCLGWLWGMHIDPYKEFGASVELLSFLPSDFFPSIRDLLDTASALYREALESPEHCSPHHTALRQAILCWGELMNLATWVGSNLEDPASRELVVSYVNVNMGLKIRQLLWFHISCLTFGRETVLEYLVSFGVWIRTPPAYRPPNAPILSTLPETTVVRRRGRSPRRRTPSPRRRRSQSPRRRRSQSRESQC
Cytochrome P450 2C19, sequence (P33261 whole entry): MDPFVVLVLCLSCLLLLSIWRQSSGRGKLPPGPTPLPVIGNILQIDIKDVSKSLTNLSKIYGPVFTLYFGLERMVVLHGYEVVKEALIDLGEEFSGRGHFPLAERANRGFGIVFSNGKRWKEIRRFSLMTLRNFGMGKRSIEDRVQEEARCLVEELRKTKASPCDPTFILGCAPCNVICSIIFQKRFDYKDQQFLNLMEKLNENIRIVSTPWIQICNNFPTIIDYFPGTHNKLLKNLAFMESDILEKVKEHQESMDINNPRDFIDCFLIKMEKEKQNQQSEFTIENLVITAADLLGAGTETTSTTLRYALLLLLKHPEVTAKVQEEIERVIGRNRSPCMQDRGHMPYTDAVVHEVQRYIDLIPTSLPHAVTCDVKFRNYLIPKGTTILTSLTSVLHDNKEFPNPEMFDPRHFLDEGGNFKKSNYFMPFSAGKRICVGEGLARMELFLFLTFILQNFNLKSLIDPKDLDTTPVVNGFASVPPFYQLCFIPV
Cytochrome P450 3A4, sequence (P08684 whole entry): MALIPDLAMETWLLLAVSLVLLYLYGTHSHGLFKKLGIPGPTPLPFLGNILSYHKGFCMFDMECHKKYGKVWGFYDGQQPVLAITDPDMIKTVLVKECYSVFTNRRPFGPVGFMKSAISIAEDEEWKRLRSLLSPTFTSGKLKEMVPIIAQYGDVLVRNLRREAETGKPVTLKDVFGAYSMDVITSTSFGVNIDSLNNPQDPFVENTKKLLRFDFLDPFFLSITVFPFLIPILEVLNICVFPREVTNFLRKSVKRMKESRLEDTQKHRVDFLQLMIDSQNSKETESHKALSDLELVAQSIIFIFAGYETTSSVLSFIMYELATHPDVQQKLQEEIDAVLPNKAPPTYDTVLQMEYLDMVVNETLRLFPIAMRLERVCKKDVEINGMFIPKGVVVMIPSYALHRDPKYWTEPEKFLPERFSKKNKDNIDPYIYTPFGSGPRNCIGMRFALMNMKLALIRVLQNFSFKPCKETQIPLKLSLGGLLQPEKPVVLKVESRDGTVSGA
Cytochrome P450 2D6, sequence (P10635 whole entry): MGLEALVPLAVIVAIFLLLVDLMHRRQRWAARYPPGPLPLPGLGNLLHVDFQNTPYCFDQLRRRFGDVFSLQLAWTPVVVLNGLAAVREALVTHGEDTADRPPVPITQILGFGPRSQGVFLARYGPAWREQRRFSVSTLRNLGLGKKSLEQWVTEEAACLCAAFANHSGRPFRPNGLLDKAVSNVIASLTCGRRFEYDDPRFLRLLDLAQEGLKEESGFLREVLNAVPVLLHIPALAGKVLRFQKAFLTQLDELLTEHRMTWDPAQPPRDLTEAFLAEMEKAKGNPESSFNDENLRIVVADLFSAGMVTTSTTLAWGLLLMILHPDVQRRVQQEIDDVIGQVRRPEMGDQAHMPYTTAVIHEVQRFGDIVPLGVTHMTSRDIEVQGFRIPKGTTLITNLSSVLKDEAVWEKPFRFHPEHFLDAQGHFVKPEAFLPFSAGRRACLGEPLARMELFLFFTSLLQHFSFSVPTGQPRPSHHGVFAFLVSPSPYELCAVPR

SMILES | IC50 [1] [µM] | also measured
CCOC(=O)C1=C2CCCN2C(c2nccs2)=NC1c1ccc(F)cc1F (stereo not drawn) | 0.51 | 
CCOC(=O)C1=C2CCCN2C(c2nccs2)=NC1c1ccc(F)cc1C (stereo not drawn) | 0.45 | 
CN(C)CCOC(=O)C1=C2CCCN2C(c2nccs2)=NC1c1ccc(F)cc1Cl (stereo not drawn) | > 10 | 
CCOC(=O)C1=C2CCN2C(c2nccs2)=NC1c1ccc(F)cc1Cl (stereo not drawn) | 4.1 | 
CCOC(=O)C1=C2CCCN2C(c2ccc(F)cn2)=NC1c1ccc(F)cc1Cl (stereo not drawn) | 8.3 | 
CCOC(=O)C1=C2CCCN2C(c2nccs2)=NC1c1c(F)cccc1Cl (stereo not drawn) | > 10 | 
CCOC(=O)C1=C2CCCN2C(C2CC2)=NC1c1ccc(F)cc1Cl (stereo not drawn) | > 10 | 
CCOC(=O)C1=C2CN(S(C)(=O)=O)CCN2C(c2nccs2)=NC1c1ccc(F)cc1Br (stereo not drawn) | 0.81 | 
CCOC(=O)C1=C2CCCN2C(c2ccsn2)=NC1c1ccc(F)cc1Cl (stereo not drawn) | 2.8 | 
COC(=O)C1=C2C[C@H](NS(C)(=O)=O)CN2C(c2nccs2)=N[C@H]1c1ccc(F)cc1Cl | 0.01 | FC [2]: 2.05; INH [3]: 39 µM; IC50 [4]: > 50 µM; INH [5]: > 50 µM; IC50 [6]: 0.8 µM; solubility kinetic [7]: 22 µM (≈ 10.7 µg/mL); logD [8]: 2.8; AUC(0-t) [9]: 9.1 µM·h; FC [10]: 2.57; Cmax [11]: 4.7 µM; half-life [12]: 1.1 h; INH [13]: 28 µM; Kp [14]: 10; clearance [15]: 21 mL/min/kg; bioavailability [16]: 54%; Vd [17]: 2 L/kg; AUC(0-t) [18]: 1.7 µM·h; IC50 [19]: 11 µM; FC [20]: 0.68
CCOC(=O)C1=C2C[C@@H](NS(C)(=O)=O)CN2C(c2nccs2)=N[C@H]1c1ccc(F)cc1Cl | 70 | 
CCOC(=O)C1=C2CCCN2C(c2nccs2)=NC1c1ccc(F)cc1 (stereo not drawn) | 1.2 | 
CCOC(=O)C1=C2CCCN2C(c2ncco2)=NC1c1ccc(F)cc1Cl (stereo not drawn) | 6.3 | 
CCOC(=O)C1=C2C[C@H](N(C)C)CN2C(c2nccs2)=N[C@H]1c1ccc(F)cc1Br | 500 | 
CCOC(=O)C1=C2CCCN2C(c2nccs2)=NC1c1ccc(F)c(F)c1 (stereo not drawn) | 0.43 | 
CCOC(=O)C1=C2CCCN2C(c2nccs2)=NC1c1cc(Cl)sc1Cl (stereo not drawn) | 1.7 | 
CCOC(=O)C1=C2C[C@H](NS(C)(=O)=O)CN2C(c2nccs2)=N[C@H]1c1ccc(F)cc1Cl | 10 | 
CCOC(=O)C1=C2CCCN2C(c2nccs2)=NC1c1ccncc1Cl (stereo not drawn) | > 10 | 
CCOC(=O)C1=C2CCCN2C(N2CCOCC2)=NC1c1ccc(F)cc1Cl (stereo not drawn) | > 10 | 
CCOC(=O)C1=C2CCCN2C(c2nccs2)=NC1c1ccc(F)cc1Br (stereo not drawn) | 0.21 | 
CONC(=O)C1=C2CCCN2C(c2nccs2)=NC1c1ccc(F)cc1Cl (stereo not drawn) | 5 | 
COC(=O)C1=C2CCCN2C(c2nccs2)=NC1c1ccc(F)cc1Cl (stereo not drawn) | 0.32 | 
CCOC(=O)C1=C2CCCN2C(c2nccs2)=NC1c1cnn(C)c1 (stereo not drawn) | > 10 | 
CCOC(=O)C1=C2CCCN2C(c2ncc(F)cn2)=NC1c1ccc(F)cc1Cl (stereo not drawn) | > 10 | 
